Experimental data as given in ChEMBL document CHEMBL1143671, “Antibacterial nicotinamide adenine dinucleotide synthetase inhibitors: amide- and ether-linked tethered dimers with alpha-amino acid end groups” (J Med Chem, 2007).
≈ marks a conversion by molar mass, not a printed value. Calls of active or inactive are those of the source. The rule behind the calls is not given here.

Key:
[1] = (§1) Inhibition of Bacillus subtilis NAD synthetase in presence of 0.001% Triton X-100 by fluorescence based assay
In short: (§2)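 B. subtilis NAD synthetase, overexpressed and purified, 2.0 µg/mL. Coupled to yeast ADH (40 µg/mL) with 1% EtOH at pH 8.5: 58.5 mM HEPPS, 18.5 mM NH4Cl, 19.5 mM KCl, 9.75 mM MgCl2, 0.1 mM NaAD, 2.5% DMSO. No BOG; 0–0.01% Triton X-100. Started with 0.2 mM ATP. NADH read by fluorescence. Triplicate points; IC50 averaged over two experiments.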

[2] = (§3) Inhibition of Bacillus subtilis NAD synthetase in presence of 0.01% Triton X-100 by fluorescence based assay; in short: as §2
[3] = tested on: Staphylococcus aureus; assay: Antibacterial activity against methicillin-resistant Staphylococcus aureus ATCC 33591; assay type: functional
In short: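 Broth tube dilution MIC, performed by a contract lab. Bacteria were subcultured from stock onto agar and grown overnight at 37 ± 2 °C in ambient air. Overnight cultures went into broth adjusted to about 5 × 10⁸ CFU/mL. Inhibitor started at 50 µg/mL in doubling dilutions, 10 tubes in duplicate. Each tube received 0.01 mL of challenge broth.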

[4] = Inhibition of Bacillus subtilis NAD synthetase by fluorescence based assay; in short: as §2
[5] = tested on: Staphylococcus aureus; assay: Antibacterial activity against Staphylococcus aureus ATCC 29213; assay type: functional
In short: (§4)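 Broth tube dilution MIC. Bacteria subcultured from stock onto agar and grown overnight at 37 ± 2 °C in ambient air. Overnight cultures went into broth adjusted to about 5 × 10⁸ CFU/mL. Inhibitor started at 50 µg/mL with doubling dilutions over 10 tubes in duplicate. Each tube received 0.01 mL of challenge broth.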

[6] = tested on: Bacillus subtilis; assay: Antibacterial activity against Bacillus subtilis ATCC 14289; assay type: functional; in short: as §4
[7] = (§5) Inhibition of yeast alcohol dehydrogenase in presence of 0.001% Triton X-100 by fluorescence based assay; set-up: species or system Saccharomyces cerevisiae
In short: (§6)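 Yeast ADH 2.5 µg/mL in 60 mM HEPPS pH 8.5 with 0.5 mM NH4Cl, 20 mM KCl, 10 mM MgCl2, 60 mM ethanol, 2.5% DMSO and 0–0.01% Triton X-100. Started with 0.75 mM β-NAD and stopped with 1.2 M guanidine·HCl after 2 min. NADH fluorescence read at 355 nm excitation / 460 nm emission, pre-NAD blank subtracted. Triplicate points; IC50 averaged over two experiments.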

[8] = Inhibition of yeast alcohol dehydrogenase by fluorescence based assay; set-up: species or system Saccharomyces cerevisiae; in short: as §6
[9] = tested on: Pseudomonas aeruginosa; assay: Antibacterial activity against Pseudomonas aeruginosa ATCC 27853; assay type: functional; in short: as §4
[10] = (§7) Inhibition of yeast alcohol dehydrogenase in presence of 0.01% Triton X-100 by fluorescence based assay; set-up: species or system Saccharomyces cerevisiae; in short: as §6
[11] = tested on: Bacillus subtilis; assay: as §1; in short: as §2
[12] = tested on: Bacillus subtilis; assay: as §3; in short: as §2
[13] = tested on: Saccharomyces cerevisiae; assay: as §5; in short: as §6
[14] = tested on: Saccharomyces cerevisiae; assay: as §7; in short: as §6

Q: Which results are given for `C[N+](C)(C)[C@@H](Cc1ccccc1)C(=O)OCCCCCCCCOc1ccc(OCc2ccccc2)cc1`?
A: IC50 [1]: 16.5 µM; IC50 [2]: 37 µM; MIC [3]: 0.78 µM; IC50 [4]: 22 µM; MIC [5]: 0.78 µM; MIC [6]: 0.78 µM; IC50 [7]: 69 µM; IC50 [8]: 27 µM; MIC [9]: > 50 µM; IC50 [10]: 266 µM

Q: For `N=C(N)N[C@H](COCCCCCCCCOc1ccc(OCc2ccccc2)cc1)Cc1ccccc1`, which MIC [3] is on record?
A: 0.78 µM (≈ 0.393 µg/mL)

Q: And the IC50 [4]?
A: 11 µM

Q: And the MIC [6]?
A: 3.13 µM (≈ 1.58 µg/mL)

Q: For `N=C(N)N[C@H](C(=O)NCCCCCCCCOc1ccc(OCc2ccccc2)cc1)c1ccccc1`, which MIC [3] is on record?
A: 1.56 µM (≈ 0.784 µg/mL)

Q: What about the IC50 [4] of the same compound?
A: 19 µM

Q: What about the MIC [6] of the same compound?
A: 1.56 µM (≈ 0.784 µg/mL)

Q: Which MIC [3] does the source give for `C[N+](C)(C)c1ccc(CC(=O)OCCCCCCCCOc2ccc(OCc3ccccc3)cc2)cc1` here?
A: 6.2 µM

Q: And the IC50 [4]?
A: 41 µM

Q: And the MIC [5]?
A: 9.4 µM

Q: And the MIC [6]?
A: 2 µM

Q: And the MIC [9]?
A: > 50 µM

Q: What does the source list for `C[N+](C)(C)[C@H](C(=O)NCCCCCCCCOc1ccc(OCc2ccccc2)cc1)c1ccccc1`?
A: MIC [3]: 1.56 µM; IC50 [4]: 45 µM; MIC [6]: 1.56 µM

Q: For `COc1cccc(OC)c1C(=O)N[C@@H]1C(=O)N2[C@@H]1SC(C)(C)[C@@H]2C(=O)O` [METHICILLIN], which MIC [3] is on record?
A: 32 µM (≈ 12.2 µg/mL)

Q: And the MIC [5]?
A: 1 µM (≈ 0.38 µg/mL)

Q: Which results are given for `C[N+](C)(C)[C@@H](Cc1ccccc1)C(=O)NCCCCCCCCOc1ccc(OCc2ccccc2)cc1`?
A: IC50 [1]: 27.8 µM; IC50 [2]: 104 µM; MIC [3]: 0.78 µM; IC50 [4]: 40 µM; MIC [5]: 0.78 µM; MIC [6]: 0.39 µM; IC50 [7]: > 1500 µM; IC50 [8]: > 1500 µM; MIC [9]: > 50 µM; IC50 [10]: > 1500 µM

Q: For `O=C(O)c1cn(C2CC2)c2cc(N3CCNCC3)c(F)cc2c1=O` [CIPROFLOXACIN], which MIC [3] is on record?
A: 0.5 µM (≈ 0.166 µg/mL)

Q: What about the MIC [6] of the same compound?
A: 0.5 µM (≈ 0.166 µg/mL)

Q: For `Clc1ccccc1C(c1ccccc1)(c1ccccc1)n1ccnc1` [CLOTRIMAZOLE], which Activity [11] is on record?
A: inactive

Q: What about the Activity [12] of the same compound?
A: inactive

Q: And the IC50 [4]?
A: > 1500 µM

Q: What about the Activity [13] of the same compound?
A: inactive

Q: And the IC50 [8]?
A: 96.5 µM

Q: What about the Activity [14] of the same compound?
A: inactive

Q: Which results are given for `C[N+](C)(C)[C@H](COCCCCCCCCOc1ccc(OCc2ccccc2)cc1)Cc1ccccc1`?
A: MIC [3]: 1.56 µM; IC50 [4]: 21 µM; MIC [5]: 0.78 µM; MIC [6]: 0.39 µM; MIC [9]: > 50 µM

Q: Which results are given for `C[C@H]1c2cccc(O)c2C(=O)C2=C(O)[C@]3(O)C(=O)C(C(N)=O)=C(O)[C@@H](N(C)C)[C@@H]3[C@@H](O)[C@@H]21` [DOXYCYCLINE]?
A: MIC [3]: > 30 µM; MIC [5]: 1.56 µM (≈ 0.693 µg/mL); MIC [6]: 1.56 µM (≈ 0.693 µg/mL)

Q: Which MIC [3] does the source give for `N=C(N)N[C@H](COCCCCCCCCOc1ccc(OCc2ccccc2)cc1)c1ccccc1` here?
A: 0.78 µM (≈ 0.382 µg/mL)

Q: What about the IC50 [4] of the same compound?
A: 11 µM

Q: And the MIC [6]?
A: 3.13 µM (≈ 1.53 µg/mL)

Q: Which MIC [6] does the source give for `CO[C@H]1/C=C/O[C@@]2(C)Oc3c(C)c(O)c4c(O)c(c(/C=N/N5CCN(C)CC5)c(O)c4c3C2=O)NC(=O)/C(C)=C\C=C\[C@H](C)[C@H](O)[C@@H](C)[C@@H](O)[C@@H](C)[C@H](OC(C)=O)[C@@H]1C` [RIFAMPIN] here?
A: 1.5 µM (≈ 1.23 µg/mL)

Q: Which MIC [3] does the source give for `C[N+](C)(C)[C@H](COCCCCCCCCOc1ccc(OCc2ccccc2)cc1)c1ccccc1` here?
A: 3.13 µM

Q: And the IC50 [4]?
A: 38 µM

Q: And the MIC [6]?
A: 0.78 µM

Q: Which results are given for `C[N+](C)(C)[C@@H](Cc1ccc(O)cc1)C(=O)OCCCCCCCCOc1ccc(OCc2ccccc2)cc1`?
A: MIC [3]: 3.13 µM; IC50 [4]: 53 µM; MIC [6]: 1.56 µM

Q: For `C[N+](C)(C)[C@@H](Cc1c[nH]c2ccccc12)C(=O)OCCCCCCCCOc1ccc(OCc2ccccc2)cc1`, which IC50 [4] is on record?
A: 19 µM

Q: What does the source list for `N=C(N)N[C@@H](Cc1ccccc1)C(=O)NCCCCCCCCOc1ccc(OCc2ccccc2)cc1`?
A: MIC [3]: 1.56 µM (≈ 0.806 µg/mL); IC50 [4]: 12 µM; MIC [6]: 3.13 µM (≈ 1.62 µg/mL)

Q: With `CC1(C)S[C@@H]2[C@H](NC(=O)[C@H](N)c3ccccc3)C(=O)N2[C@H]1C(=O)O` [AMPICILLIN] as the compound, how does the MIC [3] read?
A: > 50 µM

Q: What about the MIC [6] of the same compound?
A: 0.2 µM (≈ 0.0699 µg/mL)
